Calls of active or inactive are those of the source.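 The calls were made as follows, unless noted: active = a full or partial loss of lipid-probe fluorescence in the fish gall bladder, intestine or both, judged by eye; inactive = no fluorescence loss, or compound toxic to the fish.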
Key:
[1] = inhibitors of TNFa-induced NFkB p65 translocation, primary screen, imaging, HUVEC, MLSMR starter and 10KST1 sets (AID 438;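 active = inhibition above 20% together with a positive visual image hit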;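 also: compound added about 3h40 before a 20 min TNFalpha stimulation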;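 as to inhibition: signal is the nuclear over cytoplasmic p65 intensity ratio per well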); conditions: HUVEC TNFa-induced p65 nuclear translocation; cell count: measured here: nuclei count (cytotoxicity indicator), at 2.08 µM; inhibition: at 2 µM, stronger effect = higher value, 0% TNFa-plus-vehicle, 100% no-TNFa wells
[2] = inhibitors of E-selectin induction by TNFa, primary screen, imaging, HUVEC, immunofluorescence, MLSMR starter and 10KST1 sets (AID 487;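 active = visually confirmed hit in the image check and inhibition above 20%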;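 as to inhibition: signal is fraction of cell area covered by stained E-selectin grains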;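 as to nuclei count: 100% = median nuclei count of all wells on the same plate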); conditions: HUVEC TNFalpha-induced E-selectin immunofluorescence imaging, at 2 µM; inhibition: stronger effect = higher value; nuclei count: measured here: cell number, toxicity
[3] = DUSP6 inhibitors restoring Erk phosphorylation by chemical complementation, primary imaging in DUSP6-transfected HeLa (AID 609;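 active = compounds giving at least 50% inhibition in the cell-based MKP-3 phosphatase rescue imaging test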;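 as to inhibition: phospho-Erk level distribution per well compared with pooled transfected vehicle control wells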); conditions: HeLa MKP-3 transfected, phospho-Erk imaging KS statistic, at 10 µM, cells stimulated with TPA for 15 min
[4] = target: Dual specificity protein phosphatase 6 (Homo sapiens) (UniProt Q16828); assay: as above; conditions: HeLa MKP-3 transfected, phospho-Erk imaging KS statistic; at 10 µM; stronger effect = higher value; cells stimulated with TPA for 15 min
Chain of Dual specificity protein phosphatase 6 (Homo sapiens) (Q16828 whole entry, looked up): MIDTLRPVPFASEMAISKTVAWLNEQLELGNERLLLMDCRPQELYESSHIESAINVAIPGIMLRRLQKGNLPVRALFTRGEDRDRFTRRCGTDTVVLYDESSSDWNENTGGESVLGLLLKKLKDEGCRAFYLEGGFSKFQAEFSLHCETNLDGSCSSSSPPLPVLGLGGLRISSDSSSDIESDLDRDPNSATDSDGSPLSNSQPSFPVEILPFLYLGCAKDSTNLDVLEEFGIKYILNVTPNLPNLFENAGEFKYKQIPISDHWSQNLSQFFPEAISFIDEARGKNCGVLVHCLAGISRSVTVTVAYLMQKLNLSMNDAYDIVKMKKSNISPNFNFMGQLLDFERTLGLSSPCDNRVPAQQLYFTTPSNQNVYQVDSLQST

[5] = target: Voltage-gated potassium channel subunit beta-2 (Rattus norvegicus) (UniProt P62483); assay: KvBeta enzyme negative modulators, primary screen, biochemical, NADPH fluorescence (AID 622;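 active = fluorescence slope higher than the sample average by over 3 SD, cut at about -0.22 in these data, passing the limit was not always enough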;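 also: slope of raw intensity against log time taken from 70 to 1610 s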); conditions: recombinant KvBeta, 4-cyanobenzaldehyde reduction, at 10 µM, stronger effect = higher value
Chain of Voltage-gated potassium channel subunit beta-2 (Rattus norvegicus) (P62483 whole entry, looked up): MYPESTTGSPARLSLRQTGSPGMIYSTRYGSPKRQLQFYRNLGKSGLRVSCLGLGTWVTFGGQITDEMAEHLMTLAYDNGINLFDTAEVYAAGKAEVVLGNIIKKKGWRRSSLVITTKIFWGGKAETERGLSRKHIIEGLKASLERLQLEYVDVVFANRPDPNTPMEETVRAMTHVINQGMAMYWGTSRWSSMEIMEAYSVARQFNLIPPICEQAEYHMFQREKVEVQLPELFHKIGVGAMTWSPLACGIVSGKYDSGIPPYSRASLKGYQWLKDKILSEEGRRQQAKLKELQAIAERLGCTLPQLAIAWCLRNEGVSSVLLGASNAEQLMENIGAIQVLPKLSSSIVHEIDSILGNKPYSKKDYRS

[6] = target: Voltage-gated potassium channel subunit beta-2 (Rattus norvegicus) (UniProt P62483); assay: KvBeta positive modulators, primary screen, biochemical, NADPH fluorescence (AID 623;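 active = NADPH fluorescence slope more negative than the mean of all samples by about 3 SD, 99.7% confidence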;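 also: fluorescence intensity change per second fitted from 20 to 320 s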); conditions: Recombinant KvBeta, NADPH fluorescence decrease slope, 10 min; at 10 µM; stronger effect = lower value
[7] = target: Alpha-2C adrenergic receptor (Homo sapiens) (UniProt P18825); assay: modulators of alpha2C/GIRK thallium flux, primary screen, cell-based, HEK293 alpha2C/GIRK1/2 (AID 624;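 active = fluorescence slope after compound addition differing from the mean of all screened samples at 99.7% confidence, in either direction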;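 also: slope of fluorescence ratio to pre-addition baseline per second over 15 to 24 s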); conditions: thallium flux BTC fluorescence, at 10 µM, actives lie on both sides
Chain of Alpha-2C adrenergic receptor (Homo sapiens) (P18825 whole entry, looked up): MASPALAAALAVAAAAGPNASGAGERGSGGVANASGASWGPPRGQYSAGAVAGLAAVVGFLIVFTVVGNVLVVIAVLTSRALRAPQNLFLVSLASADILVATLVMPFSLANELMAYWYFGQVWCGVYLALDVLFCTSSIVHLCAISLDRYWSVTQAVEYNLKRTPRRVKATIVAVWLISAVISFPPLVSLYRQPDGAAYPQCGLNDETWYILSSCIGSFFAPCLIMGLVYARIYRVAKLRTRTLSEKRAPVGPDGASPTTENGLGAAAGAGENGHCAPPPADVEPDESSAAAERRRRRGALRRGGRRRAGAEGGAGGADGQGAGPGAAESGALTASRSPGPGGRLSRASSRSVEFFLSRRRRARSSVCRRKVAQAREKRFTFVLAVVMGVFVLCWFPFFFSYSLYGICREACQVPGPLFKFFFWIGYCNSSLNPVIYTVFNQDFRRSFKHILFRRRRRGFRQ

[8] = inhibitors of larval lipid processing in zebrafish, primary screen, whole organism, PED6 fluorescence, gall bladder and intestine (AID 686); conditions: Zebrafish larvae PED6 lipid processing, fluorescence scoring; screened at 20 µM (by protocol);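 also: larvae 5 to 7 days old with five fish per well; signal comes from phospholipase A2 cleavage of quenched PED6 carried via bile; overnight exposure to compound and PED6 before scoring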
Procedure, shortened: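 system = live zebrafish larvae aged 5-7 days, whole organism | probe or stimulus = ingested quenched lipid PED6 at 100 nM | doses = 20 µM single dose | timing = overnight exposure | detection = fluorescence microscopy with visual scoring of gall bladder and intestine | read-out = visual per-well fluorescence inhibition score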

[9] = inhibitors of Chlamydomonas gravitaxis, primary screen, whole organism, Chlamydomonas reinhardtii, WT vs cilia-less mutant, absorbance, 96-well (AID 463189;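 active = inhibition at or above 50% relative to wild type and mutant plate controls; inactive = inhibition below 50%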;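 also: 0% = wild type cc124 cells in DMSO and 100% = ciliumless bld1 mutant cells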); conditions: OD600 absorbance, 2 days, at 10 µM, stronger effect = higher value
[10] = measured here: cell density z-score
[11] = measured here: nuclear c-Myc green intensity z-score
[12] = measured here: nuclear pErk red intensity z-score, stronger effect = higher value

Structure (SMILES)	cell count [1]	inhibition [1]	inhibition [2]	nuclei count [2] [%]	z-score [3, 10]	z-score [3, 11]	z-score [3, 12]	inhibition [4]	fluorescence slope [5]	NADPH fluorescence slope [6]	slope [7]	outcome [8]	inhibition [9]
COc1cccc(/C=C2/CN(C)CC3=C2OC(N)=C(C#N)C3c2cccc(OC)c2)c1 (stereo unspecified)	562	-0.3% (inactive)	-91.1% (inactive)	190	1.7	-1.04	-1.64	-1.12% (inactive)	-0.289 (inactive)	4.6e-07 (inactive)	0.00546 (inactive)	inactive	3.47% (inactive)
Cc1cc(Cl)ccc1OCC(=O)OC(C)C(=O)N(C)C (stereo unspecified)	356	-24% (inactive)	-194% (inactive)	168	1.09	0.169	-0.845	5.26% (inactive)	-0.439 (inactive)	-0.000171 (inactive)	0.00631 (inactive)	inactive	7.97% (inactive)
CCc1cccc(C)c1N(C(=O)Cn1c(=O)[nH]c2ccccc21)C(C)COC (stereo unspecified)	362	-2.1% (inactive)	-33.7% (inactive)	97	0.81	-0.372	0.826	5.57% (inactive)	-0.546 (inactive)	-4.3e-07 (inactive)	0.00687 (inactive)	inactive	32.6% (inactive)
N#Cc1ccc(-c2ccco2)nc1SCC(=O)c1ccc(Cl)cc1	431	0% (inactive)	-80.7% (inactive)	138	-1.49	-0.417	1.23	7.83% (inactive)	-0.288 (inactive)	-2.9e-05 (inactive)	0.00718 (inactive)	inactive	-1.61% (inactive)
COC(=O)CNc1nc(-c2cccnc2)nc2ccccc12	543	-5.9% (inactive)	-23.5% (inactive)	156	-0.375	1.95	0.774	-11.9% (inactive)	-0.327 (inactive)	8.2e-06 (inactive)	0.0052 (inactive)	inactive	-0.905% (inactive)
CC(C)(C)c1cccc(/C=N/O)c1O	519	-19.1% (inactive)	-214% (inactive)	140	2.16	-0.74	-1.64	7.93% (inactive)	-0.526 (inactive)	-2.2e-05 (inactive)	0.00592 (inactive)	inactive	9.58% (inactive)
N#CC1=C(N)C(C#N)(C#N)[C@H](c2ccncc2)[C@H]2CN(C(=O)OCc3ccccc3)CC=C12	555	-9.5% (inactive)	-136% (inactive)	192	-0.56	-0.0237	-0.0209	20.3% (inactive)	-0.271 (inactive)	-4.4e-06 (inactive)	0.00576 (inactive)	inactive	7.4% (inactive)
COc1ccccc1-c1nnc2sc(COc3ccccc3)nn12	670	-8.1% (inactive)	-201% (inactive)	161	0.204	-1.19	2.54	-16.8% (inactive)	-0.444 (inactive)	-0.000151 (inactive)	0.00451 (inactive)	inactive	5.33% (inactive)
N#CC12CCCCC1CC1CCCCC1(C#N)N2Cc1cccnc1 (stereo unspecified)	364	-10.3% (inactive)	3.8% (inactive)	97.2	1.59	-0.921	-1.61	17% (inactive)	-0.557 (inactive)	-6.5e-05 (inactive)	0.00335 (inactive)	inactive	44.6% (inactive)
C=CCNc1sc(C(=O)C2CC2)c(N)c1C#N	669	-24.9% (inactive)	-70.3% (inactive)	173	0.613	-1.22	0.948	19.4% (inactive)	-0.366 (inactive)	-3.3e-05 (inactive)	0.00551 (inactive)	inactive	-5.34% (inactive)
Clc1ccc2nc(CSc3nc4ccccc4o3)cn2c1	405	-12.3% (inactive)	-79.3% (inactive)	99.4	-0.399	-0.856	-1.36	11.9% (inactive)	-0.49 (inactive)	-0.000153 (inactive)	0.00552 (inactive)	inactive	-14.7% (inactive)
C=CCOC(=O)C(C#N)c1nc2ccccc2nc1N1CCC(C(=O)OCC)CC1 (stereo unspecified)	486	-17.7% (inactive)	-58.1% (inactive)	138	0.17	0.218	-0.151	-6.06% (inactive)	-0.471 (inactive)	-6.3e-05 (inactive)	0.00188 (inactive)	inactive	13.6% (inactive)
COc1ccccc1N(O)C1CC(=O)N(c2ccc(Br)cc2)C1=O (stereo unspecified)	351	4% (inactive)	46% (inactive)	74.7	-0.0216	1.1	0.319	-2.59% (inactive)	-0.415 (inactive)	-4.4e-05 (inactive)	0.00547 (inactive)	inactive	37.8% (inactive)
Clc1ccc(-c2nnc3sc(Cc4cccs4)nn23)cc1	671	-3.4% (inactive)	-156% (inactive)	134	0.365	-1.12	-1.66	22.7% (inactive)	-0.451 (inactive)	-4.9e-05 (inactive)	0.00474 (inactive)	inactive	19.8% (inactive)
CCOC(=O)c1c(C)n(C)c2ccc(OC)c(NC(=O)c3cccs3)c12	361	-4.3% (inactive)	-0.3% (inactive)	151	-1.28	0.0285	0.397	-4.59% (inactive)	-0.424 (inactive)	-0.00012 (inactive)	0.00568 (inactive)	inactive	-6.67% (inactive)
CN(C)S(=O)(=O)Nc1ccc(NS(=O)(=O)N(C)C)c(S(=O)(=O)c2ccccc2)c1	341	-11.9% (inactive)	-131% (inactive)	99.4	-0.765	0.48	-2.08	7.73% (inactive)	-0.495 (inactive)	-0.000114 (inactive)	0.00381 (inactive)	inactive	-7.02% (inactive)
CCCOc1ccc(/C(O)=C2/C(=O)C(=O)N(CCCN3CCOCC3)C2c2ccncc2)cc1 (stereo unspecified)	398	-0.5% (inactive)	-151% (inactive)	145	0.781	0.803	-0.95	-8.27% (inactive)	-0.341 (inactive)	-1.2e-05 (inactive)	0.0051 (inactive)	inactive	0.312% (inactive)
CCOC(=O)c1c(NC(=O)CCN2CCOCC2)sc2c1CC(C)(C)OC2	658	-8.1% (inactive)	-45.3% (inactive)	163	0.476	1.14	0.27	-7.28% (inactive)	-0.422 (inactive)	-3e-05 (inactive)	0.00607 (inactive)	inactive	-12.8% (inactive)
Cc1cc(COc2ccccc2OCCN2CCN(C)CC2)no1	551	-2.5% (inactive)	-128% (inactive)	134	0.378	-1.63	0.134	5.95% (inactive)	-0.514 (inactive)	-6.1e-05 (inactive)	0.0049 (inactive)	inactive	9.35% (inactive)
Cc1ccc(-c2nn3c(-c4cccc(Cl)c4)nnc3s2)cc1	482	-6.6% (inactive)	-115% (inactive)	128	-1.6	-0.179	1.45	-7.86% (inactive)	-0.434 (inactive)	7.3e-06 (inactive)	0.00635 (inactive)	inactive	26.8% (inactive)
CN(Cc1c(O)ccc2c1oc(=O)c1ccccc12)C1CCCCC1	585	-2.8% (inactive)	6.7% (inactive)	172	0.636	0.684	0.214	-4.27% (inactive)	-0.348 (inactive)	-7e-05 (inactive)	0.00514 (inactive)	inactive	3.79% (inactive)
c1ccc(OCc2nn3c(-c4cccnc4)nnc3s2)cc1	598	-6.1% (inactive)	-87.1% (inactive)	146	0.586	-1.52	-0.25	-16.8% (inactive)	-0.423 (inactive)	-5.5e-05 (inactive)	0.0063 (inactive)	inactive	22.5% (inactive)
Cc1c(-c2cccs2)[n+](=O)c2c(n1[O-])CCCC2	431	-16.7% (inactive)	-128% (inactive)	164	1.59	-0.562	-0.0919	15% (inactive)	-0.419 (inactive)	-1.1e-05 (inactive)	0.0072 (inactive)	inactive	15.1% (inactive)
COc1ccc(Oc2nc3c(c(=O)n(C)c(=O)n3C)n2Cc2cccc(OC)c2)cc1	468	-1.9% (inactive)	-260% (inactive)	162	1.97	-0.65	-2.21	26% (inactive)	-0.295 (inactive)	-1.2e-05 (inactive)	0.00507 (inactive)	inactive	31.4% (inactive)
O=C(CCN1CCCCC1)Nc1cccc(Cl)c1	336	-14.7% (inactive)	-49.9% (inactive)	138	-1.72	0.965	0.516	-3.5% (inactive)	-0.42 (inactive)	-0.000129 (inactive)	0.0069 (inactive)	inactive	-5.09% (inactive)
CN(C)CC(O)COc1ccc(C(C)(C)c2ccc(OCC(O)CN(C)C)cc2)cc1 (stereo unspecified)	459	2.6% (inactive)	-216% (inactive)	154	-1.06	1.22	0.592	-5.62% (inactive)	-0.397 (inactive)	-3.1e-05 (inactive)	0.0054 (inactive)	inactive	-19.9% (inactive)
CC1(C)Cc2c(C#N)c(NCCc3ccccc3)nc(-c3ccco3)c2CO1	585	-9.7% (inactive)	-33.8% (inactive)	184	0.597	-1.77	0.237	22.3% (inactive)	-0.122 (inactive)	5.1e-06 (inactive)	0.00499 (inactive)	inactive	34.4% (inactive)

Source: PubChem BioAssay
